Among all 220,000 compounds or so, about 390 (0.18%) were called active. What follows is part of a selection rich in actives, with near analogues and random picks from the rest. Values without a mark were called inactive.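 Rule for the calls: active = activation above its plate's cutoff, the mean activation of test wells on that plate plus 3 SD (cut at about 19% in these data); inactive = the rest.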
Test system: transient receptor potential cation channel N1 (TRPN1/NompC), Danio rerio
Assay: TRPN1 activation via calcium influx – cell-based, HEK293, calcium fluorescence, zebrafish, primary screen (AID 1424);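 note: 0% = DMSO alone and 100% = 87 µM carbachol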
Details: HEK293 zebrafish TRPN1-YFP, Fluo-8 calcium fluorescence; at 3 µM; active compounds read high; 100% = response to 87 µM carbachol
How it was run: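 Material: zebrafish TRPN1-YFP in HEK293 cells. Doses: one dose of 3 µM, 0.3% DMSO. Incubation: dye 1 h 37 °C plus 30 min RT. Measured by: intracellular calcium fluorescence with Fluo-8.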

SMILES	activation
COc1cc(OC)cc(C(=O)N[C@H](C(=O)OCC(=O)NC(C)c2ccccc2)C(C)C)c1 (some centres not stated)	46.5% (active)
O=C(Nc1nncs1)c1ccccc1NS(=O)(=O)c1cccs1	-0.5%
O=[N+]([O-])/C=C1\CCCCCN1	3.32%
CCCc1nnc(SCC(=O)N2C(C)CCCC2C)n1CC (configuration not stated)	37.6% (active)
CC1CN(CCCOc2ccccc2-c2ccccc2)CC(C)O1 (configuration not stated)	-1.64%
Cc1ccc2cc(CN(c3ccc(C)c(C)c3)S(C)(=O)=O)c(=O)[nH]c2c1	1.62%
CCOc1cc2[nH]c(=O)n(Cc3ccc(C(=O)NCCCN4CCCC4=O)cc3)c(=O)c2cc1OCC	-0.57%
O=S(=O)(/N=C(/Nc1ccccc1)c1ccccc1)c1cccs1	-0.34%
CC(NC(=O)COC(=O)c1ccc2c(c1)OCO2)c1ccccc1 (configuration not stated)	1%
Cc1cc(=O)oc2cc(OCCC[n+]3ccccc3)ccc12	0.59%
Cn1cnc(C(F)(F)F)c1-c1ccc([N+](=O)[O-])cc1	-1.25%
CCc1nc2ccccc2c(C(=O)NCc2ccc(OC)cc2)c1C	-0.1%
COc1ccc(C(=O)N/N=C2\CCS(=O)(=O)c3ccc(F)cc32)cc1OC	2.13%
O=C(C1=C[C@H](c2ccc(C(F)(F)F)cc2)C[C@H](OCc2ccc(CO)cc2)O1)N1CCN(Cc2ccccc2)CC1	-0.62%
O=C(CCc1ccccc1)Nc1ncc([N+](=O)[O-])s1	9.35%
COCCCNC(=O)CNC(=S)N(Cc1cc(OC)c(OC)c(OC)c1)C1CCCC1	0.25%
COc1cc(NC(=O)c2ccccc2NS(=O)(=O)c2ccc(Cl)s2)cc(OC)c1	21% (active)
CCOC(=O)/C(C#N)=C/c1ccc(N2CCCCC2)cc1	2.02%
COc1ccc(C(=O)NC(=S)NNC(=O)c2c(-c3ccccc3)noc2C)cc1	44% (active)

SMILES	activation
CN(C)c1ccc(/C=C2\NC(=S)N(Cc3ccccc3)C2=O)cc1	30.3% (active)
N#C/C(=C/c1cccc([N+](=O)[O-])c1)c1nnc2n1CCCCC2	2.1%
Cc1nc2sc(C(=O)c3ccccc3)c(N)c2c2c1CCCC2	-0.99%
Cc1cc(N2CCN(c3ccc(F)cc3)CC2)n2ncnc2n1	1.97%
CC(CNS(=O)(=O)c1ccc(Br)cc1)CN(C)C (configuration not stated)	0.45%
CN(C)c1ccnc2sc(C(=O)c3ccccc3)c(N)c12	-2.41%
O=C(NN=C1CCC(=NNC(=O)c2cccnc2)CC1)c1cccnc1	1.24%
CCCCCc1ccc(-c2ccc(OCC)cc2)nc1	1.46%
COc1c(C)cc(C(=O)C2CCCN(S(=O)(=O)c3c(C)noc3C)C2)cc1C (configuration not stated)	-0.64%
CCN1CCC2(CC1)N=C(c1ccc(F)cc1)C(=S)N2C(=O)c1ccc(C)cc1	-0.33%
NC(=O)CC[C@@H]1NC(=O)[C@@H]2CCCN2C(=O)c2cc([N+](=O)[O-])cc(F)c2NCCC[C@@H](C(N)=O)NC1=O	1.08%
O=C(NCC(c1cccs1)N1CCOCC1)c1cc(-c2ccccn2)nc2ccccc12 (configuration not stated)	1.98%
CCOC(=O)COc1nc(C)cc(C(F)(F)F)c1C#N	-0.81%
CC(C)OC(=O)CN1CCN(c2ccc(Cl)cc2)CC1	4.98%
CCc1ccc(NC(=O)C(C)OC(=O)/C=C/c2cccc([N+](=O)[O-])c2)cc1 (configuration not stated)	2.04%
O=C(/C=C/c1cccs1)NCc1cccnc1	0.53%
O=C(Nc1nc2ccc([N+](=O)[O-])cc2s1)c1ccncc1	4.01%
CC1C(=O)NC(=O)C1c1ccccc1 (configuration not stated)	0.95%
Cc1cc(Nc2ccc(Cl)cc2)nc(N2CCOCC2)n1	-0.78%

SMILES	activation
CCOP(=O)(OCC)C(Nc1ccc([N+](=O)[O-])cc1)c1ccc(Cl)cc1 (configuration not stated)	-1.18%
CC(C)n1c(NCc2c[nH]c3ccccc23)nc2ccccc21	-0.19%
Cc1ccc(C(=O)Nc2nnc(-c3ccncc3)s2)o1	1.91%
COC(=O)c1ccc(CN2CCC(CO)(Cc3ccc(OC)cc3)CC2)cc1	4.67%
NS(=O)(=O)c1ccc(NC(=O)COC(=O)c2cc3ccccc3oc2=O)cc1	0.38%
CC(=O)OC(C)C[N+](C)(C)C (configuration not stated)	51% (active)
COCCN(Cc1cc2cc3c(cc2nc1Cl)OCO3)C(=O)c1cccc(C)c1	0.19%
Cn1cc(S(=O)(=O)NC(c2ccccc2)c2ccccc2)c(=O)n(C)c1=O	1.45%
CCOc1ccc(-n2c(O)c(/C=N/c3ccnn3Cc3ccncc3)c3ccccc3c2=O)cc1	0.39%
CC(=O)c1ccc(-c2ccc(Cn3c(C)nc4cc(N)c(C)nc43)cc2)cc1	0.89%
CCN(CC)C(=O)CC1(c2ccccc2OC)CCOC(C(C)C)C1 (configuration not stated)	-0.7%
NC(=O)c1ccc(NC(=O)COC(=O)c2c3c(nc4ccccc24)/C(=C\c2ccc4c(c2)OCO4)CCC3)cc1	41.6% (active)
CCC(C)NC(=O)c1ccc(N2CCC3(CC2)OCCO3)c([N+](=O)[O-])c1 (configuration not stated)	0.89%
CCOC(=O)C1(Cc2cccc(OC)c2)CCN(C(C)COC)CC1 (configuration not stated)	-0.77%
O=c1c(Cl)c(NCc2ccc(F)cc2Cl)cnn1C12CC3CC(CC(C3)C1)C2	0.56%
COc1cc(OC)cc(C(=O)N[C@H](C(=O)Nc2nc3ccccc3[nH]2)C(C)C)c1	-2.24%
COc1ccc(N2C(=O)c3cccc4cccc(c34)C2=O)nn1	-0.39%
Cc1onc(-c2ccccc2)c1C(=O)NNC(=S)NC(=O)c1ccc(F)cc1	13.6%
Cn1ccs/c1=N\S(=O)(=O)c1ccc(C(C)(C)C)cc1	1.16%
